Test results published in publication PMC3717159 (Investigational New Drugs, 2012).

How the values were obtained:
human MET kinase domain [1] = molecular target: T1, human MET kinase domain (Homo sapiens, UniProt P08581); assay: MET kinase radiometric filter-binding assay; assay type: biochemical; details: versus ATP
human MET kinase domain [2] = molecular target: T1, human MET kinase domain; assay: MET kinase spin column assay; assay type: biochemical; details: from Koff
DU145 cells = assay: HGF induced cell scattering assay; assay type: cell-based; details: 0.01–10 μM, HGF 20 ng/ml, 48 h, colony counts
In short: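 DU145 cells (2 × 10^3/well) were plated on poly-D-lysine and given test compound (0.4 % DMSO), then immediately human HGF (20 ng/ml). After 48 h at 37 °C, cells were fixed in 2 % formaldehyde and stained with Alexa488-phalloidin plus propidium iodide. Colonies (≥ 4 cells) were counted by laser-scanning microplate cytometry.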

MV4-11 cells = assay: In vitro anti-proliferative activity for MV4-11 cells; assay type: cell-based; details: Homo sapiens, MV4-11, read-out: in vitro anti-proliferative activity IC50
[3] = molecular target: MET phosphorylation in S114 xenograft tumors (Homo sapiens, UniProt P08581); assay: In vivo MET target inhibition in S114 xenograft tumors; set-up: species or system mouse
Sequence of MET phosphorylation in S114 xenograft tumors (P08581 25-1390): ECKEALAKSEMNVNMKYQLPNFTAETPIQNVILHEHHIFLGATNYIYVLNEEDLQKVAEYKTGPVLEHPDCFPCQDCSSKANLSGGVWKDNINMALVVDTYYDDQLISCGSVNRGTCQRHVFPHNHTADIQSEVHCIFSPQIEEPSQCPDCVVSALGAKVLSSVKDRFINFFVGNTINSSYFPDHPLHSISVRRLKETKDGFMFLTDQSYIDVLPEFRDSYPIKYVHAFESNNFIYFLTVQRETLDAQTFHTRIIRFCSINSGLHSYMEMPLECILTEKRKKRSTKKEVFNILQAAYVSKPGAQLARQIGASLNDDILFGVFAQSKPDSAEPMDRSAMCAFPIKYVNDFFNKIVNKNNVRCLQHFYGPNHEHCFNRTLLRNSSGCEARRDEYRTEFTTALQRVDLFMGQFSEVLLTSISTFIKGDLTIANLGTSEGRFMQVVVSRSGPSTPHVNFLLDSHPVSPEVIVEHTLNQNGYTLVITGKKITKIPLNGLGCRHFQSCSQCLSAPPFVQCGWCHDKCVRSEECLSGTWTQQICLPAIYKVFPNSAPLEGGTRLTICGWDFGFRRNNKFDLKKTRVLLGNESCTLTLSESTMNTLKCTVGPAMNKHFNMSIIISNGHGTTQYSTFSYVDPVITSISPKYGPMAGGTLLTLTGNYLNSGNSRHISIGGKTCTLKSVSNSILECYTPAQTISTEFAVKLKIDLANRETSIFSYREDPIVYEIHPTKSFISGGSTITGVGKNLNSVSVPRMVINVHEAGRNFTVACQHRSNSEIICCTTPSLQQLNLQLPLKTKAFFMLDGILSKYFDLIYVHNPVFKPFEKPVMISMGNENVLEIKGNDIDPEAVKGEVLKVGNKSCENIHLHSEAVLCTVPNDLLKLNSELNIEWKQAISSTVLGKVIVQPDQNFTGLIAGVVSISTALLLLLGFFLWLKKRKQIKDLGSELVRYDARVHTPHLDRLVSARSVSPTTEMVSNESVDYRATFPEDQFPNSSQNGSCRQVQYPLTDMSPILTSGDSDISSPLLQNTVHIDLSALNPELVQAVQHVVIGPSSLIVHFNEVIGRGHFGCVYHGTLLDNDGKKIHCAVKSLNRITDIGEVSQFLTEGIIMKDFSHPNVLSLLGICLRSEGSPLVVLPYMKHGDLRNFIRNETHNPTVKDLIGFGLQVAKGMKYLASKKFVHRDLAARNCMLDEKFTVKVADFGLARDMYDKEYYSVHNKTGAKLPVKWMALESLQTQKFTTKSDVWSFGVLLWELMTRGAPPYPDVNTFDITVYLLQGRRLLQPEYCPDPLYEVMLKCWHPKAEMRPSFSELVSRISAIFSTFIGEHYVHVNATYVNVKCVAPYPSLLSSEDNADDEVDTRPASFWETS
In short: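 Subcutaneous tumors from S114 cells (NIH3T3-derived murine line engineered to express human MET and HGF) in nude mice. Test compound in 10 % acacia, single oral dose. Dose response read 2 h post-dose (n = 8 per dose group, 4 studies pooled); 12 mg/kg time course over 24 h. Tumor phospho-MET measured by MSD ELISA relative to vehicle group, with pharmacokinetic analysis alongside.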

Pharmacokinetics in mice = details: mouse, in vivo, oral
[4] = Pharmacokinetics in non-human primate; details: in vivo, oral
U-87MG xenograft = assay: Anti-tumor growth activity, xenograft model; assay type: in vivo, mouse; details: MET autocrine model, oral
In short: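 U-87MG xenografts were grown in nude mice. Test compound in 10 % acacia was given orally twice daily, either continuously or intermittently. The 5/2 schedule (5 dosing days, 2 off) ran for 4 cycles; the 9/5 schedule (9 dosing days, 5 off) ran for 2 cycles. Tumour growth was compared with vehicle controls.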

KP4 xenograft = assay: Anti-tumor growth activity, xenograft model; assay type: in vivo, mouse; details: KP4, MET autocrine model, oral
In short: (§1)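 Xenografts were grown in athymic or CD-1 nude mice. Test compound was formulated in 10 % acacia and given orally twice daily without interruption. Tumour growth was compared with a vehicle-treated control group.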

MKN45 xenograft = assay: Anti-tumor growth activity, xenograft model; assay type: in vivo, mouse; details: MKN45, very high MET gene amplification, oral
In short: as §1

H441 xenograft = assay: Anti-tumor growth activity, xenograft model; assay type: in vivo, mouse; details: H441, MET over-expression, oral
In short: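 H441 xenografts were grown in nude mice. Test compound in 10 % acacia was given orally twice daily, either continuously or on intermittent schedules. The 5/2 schedule (5 dosing days, 2 drug-free days) ran for 6 cycles; the 9/5 schedule (9 dosing days, 5 drug-free days) ran for 3 cycles. Tumour growth was compared with vehicle controls.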

H1993 xenograft = assay: Anti-tumor growth activity, xenograft model; assay type: in vivo, mouse; details: H1993, co-express MET and MST1R, oral
In short: as §1

HT29 xenograft = assay: Anti-tumor growth activity, xenograft model; assay type: in vivo, mouse; details: HT29, co-express MET and MST1R, oral
In short: as §1

MV4-11 xenograft = assay: Anti-tumor growth activity, xenograft model; assay type: in vivo, mouse; details: MV4-11, FLT3-activating mutation, oral
In short: (§2)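 Nude mice (athymic or CD-1) carried H1299 orthotopic tumours or MV4-11 xenografts. Test compound was formulated in 10 % acacia and given orally.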

H1299 orthotopic model = assay: Anti-tumor growth activity, orthotopic model of NSCLC; assay type: in vivo, mouse; details: AXL over-expression, oral
In short: as §2

U-87MG xenograft tumors = assay: Multiplexed immunofluorescence tumor tissue imaging of U-87MG xenograft tumors; assay type: in vivo, mouse; details: 12 mg/kg once daily, 28 days, vs vehicle
In short: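 Mice bearing U-87MG xenografts received test compound orally (10 % acacia) at 1.3 or 12 mg/kg once daily for 28 days, or vehicle. Tumours were then excised and fixed in Zinc-Tris. One panel stained […], CD31, Ki67 and TUNEL; the other stained Hoechst, CD31, GLUT1 and smooth muscle actin. Staining was quantified by imaging.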

ALK = ALK (Homo sapiens, UniProt Q9UM73); assay: Biochemical screening against 442 kinases
Sequence of ALK (Q9UM73 19-1620): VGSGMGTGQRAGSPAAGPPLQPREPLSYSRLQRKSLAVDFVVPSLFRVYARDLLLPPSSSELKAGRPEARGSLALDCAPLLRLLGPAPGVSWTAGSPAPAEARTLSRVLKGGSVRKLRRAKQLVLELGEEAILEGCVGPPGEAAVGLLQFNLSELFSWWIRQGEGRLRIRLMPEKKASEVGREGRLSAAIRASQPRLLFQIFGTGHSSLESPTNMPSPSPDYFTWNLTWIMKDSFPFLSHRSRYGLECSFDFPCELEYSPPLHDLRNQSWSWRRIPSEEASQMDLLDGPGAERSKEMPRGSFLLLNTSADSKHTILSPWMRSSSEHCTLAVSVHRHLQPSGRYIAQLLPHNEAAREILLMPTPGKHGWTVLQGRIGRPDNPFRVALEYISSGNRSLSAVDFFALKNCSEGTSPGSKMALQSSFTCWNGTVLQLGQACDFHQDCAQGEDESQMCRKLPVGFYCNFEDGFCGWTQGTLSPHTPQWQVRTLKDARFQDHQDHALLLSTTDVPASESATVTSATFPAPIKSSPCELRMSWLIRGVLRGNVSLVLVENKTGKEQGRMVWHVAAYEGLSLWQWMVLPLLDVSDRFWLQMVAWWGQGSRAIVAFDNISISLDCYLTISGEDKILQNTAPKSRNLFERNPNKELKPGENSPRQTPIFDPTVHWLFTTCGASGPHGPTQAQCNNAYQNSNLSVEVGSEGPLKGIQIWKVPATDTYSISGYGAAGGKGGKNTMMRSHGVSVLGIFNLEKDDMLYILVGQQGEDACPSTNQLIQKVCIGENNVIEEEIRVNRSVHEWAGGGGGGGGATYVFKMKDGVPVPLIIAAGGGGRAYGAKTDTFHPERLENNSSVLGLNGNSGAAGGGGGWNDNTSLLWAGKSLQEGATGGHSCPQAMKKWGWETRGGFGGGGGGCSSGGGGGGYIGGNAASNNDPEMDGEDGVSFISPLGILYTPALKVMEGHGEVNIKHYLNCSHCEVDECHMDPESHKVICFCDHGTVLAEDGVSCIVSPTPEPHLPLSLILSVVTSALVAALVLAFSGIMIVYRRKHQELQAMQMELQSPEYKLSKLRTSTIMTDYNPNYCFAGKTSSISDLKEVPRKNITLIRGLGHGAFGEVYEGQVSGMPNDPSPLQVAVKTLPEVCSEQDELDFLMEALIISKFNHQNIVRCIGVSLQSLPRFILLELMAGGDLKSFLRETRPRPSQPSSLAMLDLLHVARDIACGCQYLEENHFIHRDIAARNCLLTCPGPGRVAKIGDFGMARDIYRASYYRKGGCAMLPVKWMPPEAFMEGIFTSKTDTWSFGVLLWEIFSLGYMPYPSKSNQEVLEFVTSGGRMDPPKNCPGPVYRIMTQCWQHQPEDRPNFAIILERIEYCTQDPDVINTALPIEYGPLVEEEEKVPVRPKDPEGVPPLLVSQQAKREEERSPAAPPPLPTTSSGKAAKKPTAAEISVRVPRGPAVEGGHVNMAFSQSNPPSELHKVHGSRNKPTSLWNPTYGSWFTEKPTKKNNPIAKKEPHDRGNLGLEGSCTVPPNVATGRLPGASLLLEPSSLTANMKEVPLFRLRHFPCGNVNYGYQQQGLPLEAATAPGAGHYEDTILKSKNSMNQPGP

LTK = LTK (Homo sapiens, UniProt P29376); assay: Biochemical screening against 442 kinases
Sequence of LTK (P29376 17-864): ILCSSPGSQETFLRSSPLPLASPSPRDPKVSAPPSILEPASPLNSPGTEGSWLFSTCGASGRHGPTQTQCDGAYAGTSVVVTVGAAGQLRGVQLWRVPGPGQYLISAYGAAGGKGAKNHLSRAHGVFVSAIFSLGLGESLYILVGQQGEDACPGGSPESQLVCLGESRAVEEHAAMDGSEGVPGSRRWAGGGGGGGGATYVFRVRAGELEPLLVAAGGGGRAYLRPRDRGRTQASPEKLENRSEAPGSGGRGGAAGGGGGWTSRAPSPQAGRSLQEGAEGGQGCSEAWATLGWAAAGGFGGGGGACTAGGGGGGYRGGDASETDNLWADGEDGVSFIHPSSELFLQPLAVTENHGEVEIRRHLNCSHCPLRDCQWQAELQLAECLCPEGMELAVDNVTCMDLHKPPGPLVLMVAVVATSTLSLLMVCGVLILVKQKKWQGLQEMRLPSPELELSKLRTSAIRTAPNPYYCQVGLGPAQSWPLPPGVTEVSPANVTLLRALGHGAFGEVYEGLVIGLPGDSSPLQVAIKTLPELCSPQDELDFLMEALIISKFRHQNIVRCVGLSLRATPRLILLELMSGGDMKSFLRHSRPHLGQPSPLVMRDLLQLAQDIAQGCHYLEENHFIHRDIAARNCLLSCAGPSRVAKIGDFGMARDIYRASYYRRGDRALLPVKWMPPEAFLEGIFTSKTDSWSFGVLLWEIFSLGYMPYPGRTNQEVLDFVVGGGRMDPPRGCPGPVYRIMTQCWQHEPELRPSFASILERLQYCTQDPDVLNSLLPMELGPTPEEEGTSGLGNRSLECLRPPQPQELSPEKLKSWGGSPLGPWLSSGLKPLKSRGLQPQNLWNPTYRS

[5] = S114 xenograft, 2 h after dose, oral, 4 studies
[6] = S114 xenograft, plasma concentration, 2 h after dose

T1 sequence (P08581 1078-1345 limits assumed): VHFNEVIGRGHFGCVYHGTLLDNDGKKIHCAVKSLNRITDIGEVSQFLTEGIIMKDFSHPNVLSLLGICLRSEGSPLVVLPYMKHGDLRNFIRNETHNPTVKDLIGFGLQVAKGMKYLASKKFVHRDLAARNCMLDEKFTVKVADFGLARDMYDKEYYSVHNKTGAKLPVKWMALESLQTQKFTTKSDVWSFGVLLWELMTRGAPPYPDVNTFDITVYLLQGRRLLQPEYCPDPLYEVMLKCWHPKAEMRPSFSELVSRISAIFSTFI

Compound: Cc1ccc(C(=O)Nc2ccc(Oc3cc4cnn(C)c4cc3-c3cn[nH]c3)c(F)c2)c(=O)n1-c1ccc(F)cc1 [LY2801653, N-(3-fluoro-4-{[1-methyl-6-(1H-pyrazol-4-yl)-1H-indazol-5 yl]oxy}phenyl)-1-(4-fluorophenyl)-6-methyl-2-oxo-1,2-dihydropyridine-3-carboxamide]
- mode of inhibition (human MET kinase domain [1]): competitive
- half-life (t1/2) (human MET kinase domain [2]): 525 min
- effect on HGF-induced DU-145 cell scattering (DU145 cells): completely blocked
- IC50 (MV4-11 cells): 4 nM
- p-MET inhibition in tumors by 16 h ([3]; S114 xenograft, 12 mg/kg oral, 16 h): no p-MET inhibition was observed
- inhibition of p-MET ([3]; S114 xenograft, 12 mg/kg oral, at 2 h and maintained up to 8 h): Ninety-five percent
- composite TED50 (50 % target inhibition dose) [3, 5]: 1.2 mg/kg
- composite TED90 (90 % target inhibition dose) [3, 5]: 7.4 mg/kg
- inhibition of MET phosphorylation ([3]; S114 xenograft, 2 h post-treatment, single 50-mg/kg dose, oral): 98%
- TEC50 (the concentration that inhibited 50 % MET phosphorylation) [3, 6]: 0.2 µM
- TEC90 (the concentration that inhibited 90 % MET phosphorylation) [3, 6]: 2 µM
- inhibition at 12 mg/kg ([3]; mouse, po, read-out: inhibition of p-MET): 95%
- half-life (Pharmacokinetics in mice): 174 min
- half-life [4]: 858 min
- anti-tumor growth effect (U-87MG xenograft): significant anti-tumor growth effect
- anti-tumor growth effect (KP4 xenograft): significant anti-tumor growth effect
- anti-tumor growth effect (MKN45 xenograft): significant anti-tumor growth effect
- anti-tumor growth effect (H441 xenograft): significant anti-tumor growth effect
- tumor activity in xenograft model (H1993 xenograft): demonstrates tumor activity
- tumor activity in xenograft model (HT29 xenograft): demonstrates tumor activity
- in vivo anti-tumor growth activity (MV4-11 xenograft): in vivo anti-tumor growth activity
- in vivo anti-tumor growth activity (H1299 orthotopic model): in vivo anti-tumor growth activity
- GLUT1 expression (U-87MG xenograft tumors): decrease in GLUT1 expression
- apoptotic area (U-87MG xenograft tumors): significantly reduced apoptotic area
- pericyte coverage of vessels (U-87MG xenograft tumors): increase in pericyte coverage of vessels
- activity against ALK (ALK): does not have significant activity
- activity against LTK (LTK): does not have significant activity
